This experiment concerns the target Potassium voltage-gated channel subfamily KQT member 1 (Homo sapiens) (UniProt P51787). Description: KCNQ1 channel current potentiators, confirmation, orthogonal assay for KCNQ1 potentiator project, IonWorks patch clamp, KCNQ1-CHO cells (AID 493184). The following applies: automated patch clamp current, at 10 µM. The gist of the method: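 Test system: KCNQ1-expressing CHO cells. Medium: pH 7.4 external bath. Probe or stimulus: voltage step from -90 mV holding to +40 mV, 2,000 ms. Compound: 10 µM final, single point. Detection: automated perforated-patch electrophysiology. Read-out: percent current increase versus pre-compound level. Repeats: two replicates.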

The source made the active and inactive calls.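 How the source made its calls: active means current rise at least 3 SD above the untreated control mean in each of two repeat wells; inactive means the rest.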

Chain of Potassium voltage-gated channel subfamily KQT member 1 (Homo sapiens) (P51787 whole entry, looked up): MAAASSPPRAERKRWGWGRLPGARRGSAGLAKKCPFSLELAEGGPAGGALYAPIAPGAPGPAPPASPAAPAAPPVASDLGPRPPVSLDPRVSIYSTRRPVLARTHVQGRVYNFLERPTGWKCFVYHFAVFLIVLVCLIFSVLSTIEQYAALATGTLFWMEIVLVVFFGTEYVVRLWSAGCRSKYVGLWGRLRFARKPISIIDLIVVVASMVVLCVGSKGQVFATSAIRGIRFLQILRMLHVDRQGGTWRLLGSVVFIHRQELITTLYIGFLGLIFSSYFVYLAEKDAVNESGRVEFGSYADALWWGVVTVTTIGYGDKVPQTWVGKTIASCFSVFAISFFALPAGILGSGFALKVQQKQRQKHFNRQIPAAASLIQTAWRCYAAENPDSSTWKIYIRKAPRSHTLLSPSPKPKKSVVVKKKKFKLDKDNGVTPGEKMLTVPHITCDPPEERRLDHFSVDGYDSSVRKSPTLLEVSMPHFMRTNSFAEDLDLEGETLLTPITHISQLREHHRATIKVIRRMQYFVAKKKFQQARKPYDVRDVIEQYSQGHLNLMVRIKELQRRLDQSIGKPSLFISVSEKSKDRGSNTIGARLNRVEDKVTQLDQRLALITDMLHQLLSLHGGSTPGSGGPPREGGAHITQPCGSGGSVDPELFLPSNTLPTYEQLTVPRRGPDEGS

On to `Cc1cccc(/C=N/NC(=O)c2cc(Br)ccc2O)n1`, for which the result was inactive.

The record behind these values is PubChem BioAssay.
